In ChEMBL document CHEMBL1121738, “Mesoionic purinone analogues as inhibitors of cyclic-AMP phosphodiesterase: a comparison of several ring systems” (J Med Chem, 1981):

What was measured:
[1] = Inhibitory activity against phosphodiesterase using 1 uM cyclic-AMP as substrate in bovine heart; parameters: species or system Bos taurus; details: read-out: I50
Outline: (§1)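 Commercial bovine heart phosphodiesterase assayed by the Klee method with 1 μM cyclic-AMP substrate. Poorly soluble inhibitors were predissolved in 95% ethanol, giving 2.5% ethanol final. I50 was taken from a plot of V0/V against inhibitor concentration as the concentration where V0/V = 2. Five concentrations spanning 25–75% inhibition were used, and each I50 was repeated at least three times; ± standard error.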

Bos taurus [2] = species on record: Bos taurus; assay: Relative potency of compound to that of theophylline against phosphodiesterase from bovine heart
Outline: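 Klee-method assay of commercial bovine heart phosphodiesterase with 1 μM cyclic-AMP; some inhibitors were dissolved in 95% ethanol (2.5% final). I50 came from V0/V versus concentration plots (V0/V = 2), using five concentrations and at least three repeats. Each value is expressed relative to the I50 of a theophylline control (= 1.0) run with or without ethanol to match.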

Bos taurus [3] = species on record: Bos taurus; assay: Inhibition of bovine heart phosphodiesterase using 1 uM cyclic-AMP; outline: as §1
Bos taurus [4] = species on record: Bos taurus; assay: Inhibition of bovine heart phosphodiesterase at 1000 uM using 1 uM cyclic-AMP
Outline: (§2)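 Percent inhibition of commercial bovine heart phosphodiesterase at the single stated inhibitor concentration, measured by the Klee method with 1 μM cyclic-AMP substrate. Some compounds were dissolved in 95% ethanol, giving 2.5% final ethanol, before dilution with buffer.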

Bos taurus [5] = species on record: Bos taurus; assay: Inhibition of bovine heart phosphodiesterase at 2000 uM using 1 uM cyclic-AMP; outline: as §2
Bos taurus [6] = species on record: Bos taurus; assay: Inhibition of bovine heart phosphodiesterase at 1500 uM using 1 uM cyclic-AMP; outline: as §2
Bos taurus [7] = species on record: Bos taurus; assay: Inhibition of bovine heart phosphodiesterase at 3000 uM using 1 uM cyclic-AMP
Outline: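 Commercial bovine heart cyclic-AMP phosphodiesterase assayed by the Klee method with 1 μM cyclic-AMP substrate. Poorly soluble compounds were dissolved in 95% ethanol (2.5% final) before dilution with buffer. Activity is read as percent inhibition at a single inhibitor concentration.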

[8] = Inhibition of bovine heart phosphodiesterase using 1 uM cyclic-AMP (Insoluble); parameters: species or system Bos taurus; outline: as §1
[9] = Inhibition of bovine heart phosphodiesterase using 1 uM cyclic-AMP with ethanol; parameters: species or system Bos taurus; details: read-out: I50
Outline: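 Commercial bovine heart PDE, assayed by the Klee method with 1 μM cyclic-AMP substrate. Inhibitors were dissolved in 95% ethanol and diluted with buffer to 2.5% ethanol final. V0/V was plotted against inhibitor concentration, and I50 was taken where V0/V = 2. Five inhibitor concentrations spanning 25-75% inhibition were used, each I50 was run at least three times, and values are expressed relative to an ethanol-containing theophylline control (= 1.0) ± standard error.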

For CC1C(=O)N2N=CSC2=[N+](Cc2ccccc2)C1=O (centres undefined), which IC50 [1] is on record?
Its IC50 is 191 µM.

And the Relative potency (Bos taurus [2])?
The Relative potency was 2.2.

Which inhibition (Bos taurus [3]) does the source give for CCC1C(=O)N2CCSC2=[N+](CC)C1=O (centres undefined) here?
Its inhibition is 38%.

What does the source list for CCC1C(=O)N2C=CSC2=[N+](Cc2ccc(Cl)cc2)C1=O (centres undefined)?
IC50 [1]: 191 µM; Relative potency (Bos taurus [2]): 2.2

For C[N+]1=C2SC=CN2C(=O)CC1=O, which inhibition (Bos taurus [4]) is on record?
The inhibition was < 40%.

With CCC1C(=O)N(C)C2SC=CN2C1=O (centres undefined) as the compound, how does the inhibition (Bos taurus [4]) read?
The inhibition was < 40%.

What does the source list for CCC1C(=O)N2C=CSC2=[N+](Cc2ccccc2Cl)C1=O (centres undefined)?
IC50 [1]: 305 µM; Relative potency (Bos taurus [2]): 1.4

Which IC50 [1] does the source give for CCC1C(=O)N(CC)c2scc[n+]2C1=O (centres undefined) here?
Its IC50 is 858 µM.

And the Relative potency (Bos taurus [2])?
Its Relative potency is 0.3.

Which Relative potency (Bos taurus [2]) does the source give for Cn1c(=O)c2[nH]cnc2n(C)c1=O here?
Its Relative potency is 1.

For CCC1C(=O)N2C=Cc3ccccc3C2=[N+](CC)C1=O (centres undefined), which IC50 [1] is on record?
Its IC50 is 127 µM.

And the Relative potency (Bos taurus [2])?
Its Relative potency is 3.2.

Which inhibition (Bos taurus [5]) does the source give for CC1C(=O)N2N=CN(C)C2=[N+](C)C1=O (centres undefined) here?
The inhibition was < 30%.

For CCC1C(=O)N2CCSC2=[N+](CC(C)C)C1=O (centres undefined), which inhibition (Bos taurus [6]) is on record?
The inhibition was 39%.

For CC1C(=O)N2C=CSC2=[N+](CC2CC2)C1=O (centres undefined), which IC50 [1] is on record?
Its IC50 is 319 µM.

And the Relative potency (Bos taurus [2])?
The Relative potency was 0.9.

With CCC1C(=O)N2C=CN(C)C2=[N+](CC)C1=O (centres undefined) as the compound, how does the inhibition (Bos taurus [7]) read?
The inhibition was < 30%.

Which IC50 [1] does the source give for CCC1C(=O)N2C=CSC2=[N+](Cc2cc(OC)cc(OC)c2)C1=O (centres undefined) here?
The IC50 was 323 µM.

What about the Relative potency (Bos taurus [2]) of the same compound?
The Relative potency was 1.3.

For CC1C(=O)N(C)C2SC=CN2C1=O (centres undefined), which inhibition (Bos taurus [4]) is on record?
The inhibition was < 40%.

Which IC50 [1] does the source give for CCC1C(=O)N2C=CC=NC2=[N+](C)C1=O (centres undefined) here?
Its IC50 is 1670 µM.

What about the Relative potency (Bos taurus [2]) of the same compound?
The Relative potency was 0.2.

What does the source list for CCC1C(=O)N2C=CSC2=[N+](CC2CC2)C1=O (centres undefined)?
IC50 [1]: 396 µM; Relative potency (Bos taurus [2]): 0.7

With CCC1C(=O)N2C=CSC2=[N+](CC(C)C)C1=O (centres undefined) as the compound, how does the IC50 [1] read?
The IC50 was 498 µM.

What about the Relative potency (Bos taurus [2]) of the same compound?
The Relative potency was 0.6.

What does the source list for COc1ccc(C[N+]2=C3SC=CN3C(=O)C(C)C2=O)cc1 (centres undefined)?
IC50 [1]: 532 µM; Relative potency (Bos taurus [2]): 0.7

For CCC1C(=O)N2C=CC=CC2=[N+](CC2CCCCC2)C1=O (centres undefined), which IC50 [1] is on record?
The IC50 was 210 µM.

And the Relative potency (Bos taurus [2])?
Its Relative potency is 2.

With CC[N+]1=C2N(C)C=CN2C(=O)C(C)C1=O (centres undefined) as the compound, how does the inhibition (Bos taurus [7]) read?
The inhibition was < 30%.

Which results are given for CC[N+]1=C2SC=CN2C(=O)CC1=O?
IC50 [1]: 988 µM; Relative potency (Bos taurus [2]): 0.3

Which IC50 [1] does the source give for CC[N+]1=C2SC=NN2C(=O)CC1=O here?
The IC50 was 774 µM.

And the Relative potency (Bos taurus [2])?
The Relative potency was 0.5.

With CCC1C(=O)N2C=CSC2=[N+](c2ccccc2)C1=O (centres undefined) as the compound, how does the inhibition (Bos taurus [4]) read?
The inhibition was < 40%.

With CC1C(=O)N2C=CSC2=[N+](c2ccccc2)C1=O (centres undefined) as the compound, how does the inhibition (Bos taurus [4]) read?
The inhibition was < 40%.

Which results are given for CC[N+]1=C2SC=CN2C(=O)C(Cc2ccccc2)C1=O (centres undefined)?
IC50 [1]: 168 µM; Relative potency (Bos taurus [2]): 2.5

Which IC50 [1] does the source give for CC1C(=O)N2CCSC2=[N+](CC2CC2)C1=O (centres undefined) here?
The IC50 was 1260 µM.

And the Relative potency (Bos taurus [2])?
Its Relative potency is 0.2.

Which IC50 [1] does the source give for O=C1CC(=O)[n+]2ccsc2N1Cc1cccc(Cl)c1 here?
The IC50 was 308 µM.

What about the Relative potency (Bos taurus [2]) of the same compound?
The Relative potency was 1.3.

What does the source list for CCCC1C(=O)N2N=CN(C)C2=[N+](C)C1=O (centres undefined)?
IC50 [1]: 1710 µM; Relative potency (Bos taurus [2]): 0.2

With CCC1C(=O)N2C=CSC2=[N+](Cc2ccc3c(c2)OCO3)C1=O (centres undefined) as the compound, how does the IC50 [1] read?
Its IC50 is 261 µM.

And the Relative potency (Bos taurus [2])?
Its Relative potency is 1.6.

With CCC1C(=O)N=C2SC=NN2C1=O (centres undefined) as the compound, how does the I50 [8] read?
Its I50 is “Insoluble”.

With CCC1C(=O)N=C2SC=CN2C1=O (centres undefined) as the compound, how does the I50 [8] read?
Its I50 is “Insoluble”.

For CN1C=NN2C(=O)CC(=O)[N+](C)=C12, which inhibition (Bos taurus [5]) is on record?
Its inhibition is < 30%.

With CCC1C(=O)N=C2N=CC=CN2C1=O (centres undefined) as the compound, how does the inhibition (Bos taurus [5]) read?
Its inhibition is 22%.

For CC[N+]1=C2SC=CN2C(=O)C(C)C1=O (centres undefined), which IC50 [1] is on record?
The IC50 was 951 µM.

And the Relative potency (Bos taurus [2])?
The Relative potency was 0.3.

What does the source list for CC[N+]1=C2SC=NN2C(=O)C(C)C1=O (centres undefined)?
IC50 [1]: 1160 µM; Relative potency (Bos taurus [2]): 0.4

For CCC1C(=O)N2C=CSC2=[N+](Cc2cccc(Cl)c2)C1=O (centres undefined), which IC50 [1] is on record?
Its IC50 is 208 µM.

And the Relative potency (Bos taurus [2])?
The Relative potency was 2.

With CCC1C(=O)N2N=CN(C)C2=[N+](C)C1=O (centres undefined) as the compound, how does the inhibition (Bos taurus [5]) read?
The inhibition was < 30%.

For C[N+]1=C2SC=NN2C(=O)CC1=O, which IC50 [1] is on record?
The IC50 was 1100 µM.

What about the Relative potency (Bos taurus [2]) of the same compound?
Its Relative potency is 0.4.

With O=C1CC(=O)[N+](CC2CC2)=C2SCCN12 as the compound, how does the IC50 [1] read?
The IC50 was 2050 µM.

What about the Relative potency (Bos taurus [2]) of the same compound?
Its Relative potency is 0.1.

Which results are given for CCC1C(=O)N2CCSC2=[N+](CC2CC2)C1=O (centres undefined)?
IC50 [1]: 1390 µM; Relative potency (Bos taurus [2]): 0.2

With CCC1C(=O)N2N=CSC2=[N+](CC)C1=O (centres undefined) as the compound, how does the IC50 [1] read?
The IC50 was 555 µM.

What about the Relative potency (Bos taurus [2]) of the same compound?
Its Relative potency is 0.7.

For CCC1C(=O)N2C=CSC2=[N+](Cc2ccccc2)C1=O (centres undefined), which IC50 [1] is on record?
The IC50 was 430 µM.

And the Relative potency (Bos taurus [2])?
The Relative potency was 0.9.

With CC[N+]1=C2SC=NN2C(=O)C(Cc2ccccc2)C1=O (centres undefined) as the compound, how does the IC50 [1] read?
The IC50 was 52 µM.

And the Relative potency (Bos taurus [2])?
The Relative potency was 7.9.

Which IC50 [1] does the source give for O=C1CC(=O)[N+](CC2CC2)=C2SC=CN12 here?
The IC50 was 495 µM.

What about the Relative potency (Bos taurus [2]) of the same compound?
The Relative potency was 0.6.

With Cn1c(=O)c2nc[nH]c2n(C)c1=O [THEOPHYLLINE] as the compound, how does the IC50 [1] read?
The IC50 was 286 µM.

And the IC50 [9]?
The IC50 was 412 µM.

Which IC50 [1] does the source give for CCC1C(=O)N2C=CSC2=[N+](Cc2ccc(-c3ccccc3)cc2)C1=O (centres undefined) here?
Its IC50 is 13 µM.

And the Relative potency (Bos taurus [2])?
The Relative potency was 31.7.

With O=C1CC(=O)[N+](c2ccccc2)=C2SC=CN12 as the compound, how does the inhibition (Bos taurus [4]) read?
The inhibition was < 40%.
